Test results as given in ChEMBL document CHEMBL1125103, “Structure-activity relationships for metal-labeled blood flow tracers: comparison of keto aldehyde bis(thiosemicarbazonato)copper(II) derivatives” (J Med Chem, 1990).
One block for each substance: values may come before it.

What was measured:
[1] = Partition coefficient (logP); type: physicochemical; conditions: octanol/water
Summary of the method: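 1-Octanol (1 mL) and isotonic Tris buffer pH 7.0 (1 mL) vortexed with 1–5 μL of the 67Cu-labeled aqueous complex, then centrifuged at >1200g for 5 min. Both phases were gamma counted in a window on the 185 keV peak. P = counts per g octanol / counts per g water. The octanol phase was re-extracted; the value is from the second and third extractions, mean of six measurements.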

Rattus norvegicus [2] = species on record: Rattus norvegicus; test: Myocardial levels of tracer copper in rats 5 min after injection into the femoral vein; type: functional, organism-based; conditions: Myocardium
Summary of the method: (§1)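 Copper-67 bis(thiosemicarbazone) complex, 0.2 mL (1–3 μCi) in 5–10% ethanol, injected with a 27-gauge needle into the exposed femoral vein of ether-anesthetized Sprague-Dawley rats (generally 175–225 g). Dose was set by weighing the syringe. Rats were killed by decapitation; organs were excised, blotted and weighed, and counted for 67Cu by gamma counting against a diluted standard dose. Values are percent injected dose per organ, with blood volume taken as 7% of body mass. Generally four rats per time point; mean ± SD.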

Rattus norvegicus [3] = species on record: Rattus norvegicus; test: Blood levels of tracer copper in rats 2 hr after injection into the femoral vein; type: functional, organism-based; summary of the method: as §1
Rattus norvegicus [4] = species on record: Rattus norvegicus; test: Brain levels of tracer copper in rats 1 min after injection into the femoral vein; type: functional, organism-based; summary of the method: as §1
Rattus norvegicus [5] = species on record: Rattus norvegicus; test: (§2) Blood levels of tracer copper in rats 5 min after injection into the femoral vein; type: functional, organism-based; summary of the method: as §1
Rattus norvegicus [6] = species on record: Rattus norvegicus; test: Kidney levels of tracer copper in rats 5 min after injection into the femoral vein; type: functional, organism-based; summary of the method: as §1
Rattus norvegicus [7] = species on record: Rattus norvegicus; test: Pulmonary levels of tracer copper in rats 2 hr after injection into the femoral vein; type: functional, organism-based; summary of the method: as §1
Rattus norvegicus [8] = species on record: Rattus norvegicus; test: Myocardial levels of tracer copper in rats 2 hr after injection into the femoral vein; type: functional, organism-based; conditions: Myocardium; summary of the method: as §1
Rattus norvegicus [9] = species on record: Rattus norvegicus; test: Myocardial levels of tracer copper in rats 1 min after injection into the femoral vein; type: functional, organism-based; conditions: Myocardium; summary of the method: as §1
Rattus norvegicus [10] = species on record: Rattus norvegicus; test: Blood levels of tracer copper in rats 1 min after injection into the femoral vein; type: functional, organism-based; summary of the method: as §1
Rattus norvegicus [11] = species on record: Rattus norvegicus; test: Pulmonary levels of tracer copper in rats 5 min after injection into the femoral vein; type: functional, organism-based; summary of the method: as §1
Rattus norvegicus [12] = species on record: Rattus norvegicus; test: as §2; type: functional, organism-based; summary of the method: as §1; remark: listed apart in the source
Rattus norvegicus [13] = species on record: Rattus norvegicus; test: Liver levels of tracer copper in rats 5 min after injection into the femoral vein; type: functional, organism-based; summary of the method: as §1
Rattus norvegicus [14] = species on record: Rattus norvegicus; test: Brain levels of tracer copper in rats 5 min after injection into the femoral vein; type: functional, organism-based; summary of the method: as §1
Rattus norvegicus [15] = species on record: Rattus norvegicus; test: Kidney levels of tracer copper in rats 2 hr after injection into the femoral vein; type: functional, organism-based; summary of the method: as §1
Rattus norvegicus [16] = species on record: Rattus norvegicus; test: Liver levels of tracer copper in rats 1 min after injection into the femoral vein; type: functional, organism-based; summary of the method: as §1
Rattus norvegicus [17] = species on record: Rattus norvegicus; test: Liver levels of tracer copper in rats 2 hr after injection into the femoral vein; type: functional, organism-based; summary of the method: as §1
Rattus norvegicus [18] = species on record: Rattus norvegicus; test: Pulmonary levels of tracer copper in rats 1 min after injection into the femoral vein; type: functional, organism-based; summary of the method: as §1
Rattus norvegicus [19] = species on record: Rattus norvegicus; test: Brain levels of tracer copper in rats 2 hr after injection into the femoral vein; type: functional, organism-based; summary of the method: as §1
Rattus norvegicus [20] = species on record: Rattus norvegicus; test: Kidney levels of tracer copper in rats 1 min after injection into the femoral vein; type: functional, organism-based; summary of the method: as §1

logP [1]: 1.78
Substance: Propyl glyoxal bis(thiosemicarbazone)(67Cu-n-PrTS) [listing 1 of 2 here]

Substance: Propyl glyoxal bis(thiosemicarbazone)(67Cu-n-PrTS) [listing 2 of 2 here]
Injected dose (Rattus norvegicus [2]): 3% | Injected dose (Rattus norvegicus [3]): 8.5% | Injected dose (Rattus norvegicus [4]): 1.45% | Injected dose (Rattus norvegicus [5]): 8.9% | Injected dose (Rattus norvegicus [6]): 2.8% | Injected dose (Rattus norvegicus [7]): 5.2% | Injected dose (Rattus norvegicus [8]): 3.5% | Injected dose (Rattus norvegicus [9]): 3.9% | Injected dose (Rattus norvegicus [10]): 15.2% | Injected dose (Rattus norvegicus [11]): 9.6% | Injected dose (Rattus norvegicus [12]): 8.9% | Injected dose (Rattus norvegicus [13]): 13.7% | Injected dose (Rattus norvegicus [14]): 1.27% | Injected dose (Rattus norvegicus [15]): 3.6% | Injected dose (Rattus norvegicus [16]): 11.5% | Injected dose (Rattus norvegicus [17]): 17.3% | Injected dose (Rattus norvegicus [18]): 13.1% | Injected dose (Rattus norvegicus [19]): 1.79% | Injected dose (Rattus norvegicus [20]): 2.8%
